A selection: hits, their analogues and other compounds. The true share with any hit is near 6%.
Jurkat viability: cytotoxicity toward Jurkat T cells, primary screen, cytotoxicity control, cell-based, Jurkat E6.1, 60K MLSMR library; Jurkat E6.1 viability, ATP luminescence, 48 h; 56,000 compounds, 1.2% hits; inhibition, % at 4 µM; AID 463, 2006;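 active means inhibition above the mean inhibition of all tested compounds plus 3 SD, cut at about 28% in these data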
Fibroblast inh: antiproliferative effect on LL 47 fibroblasts – human, LL 47 cells, CellTiter-Glo luminescence, primary screen. LL 47 human lung fibroblast viability, ATP luminescence; active compounds read low. viability, % at 10 µM. 85,000 compounds, 1.1% hits;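 active means viability at or below 50% in the single dose screen; inactive means viability above 50%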;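 further: compound exposure lasted 72 h before the ATP readout; 100% = median luminescence of untreated cell-only wells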
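Test system: LL 47 human lung fibroblasts / Incubation: 72 h compound exposure at 37 °C after overnight plating / Technique: luminescent ATP detection, CellTiter-Glo / Compound dosing: 0.1% DMSO in all compound wells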
cytoskel mod: modifiers of F-actin cytoskeleton organization, primary screen, imaging, HUVEC, phalloidin staining, high-content imaging; HUVEC TNFa F-actin phalloidin imaging; inhibition, % at 2 µM; 91,000 compounds, 0.18% hits; AID 836, 2007;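 active means inhibition above the batch mean plus 3 SD and confirmed as a hit by visual image inspection, cut at about 30% in these data, passing the limit was not always enough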
HUVEC prolif 384: inhibitors of HUVEC proliferation, primary screen, cell-based, 384-well; CellTiter-Glo luminescence, 72 h; active compounds read low; viability, % at 10 µM (by protocol); 86,000 compounds, 1.1% hits;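 active means viability at or below 30%; inactive means viability above 30%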;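 further: 100% = median luminescence of DMSO-only cell control wells on each plate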
Pyk2 oligo antag: antagonists of Pyk2 self-association, primary screen, Q293 cells, FERM NanoBiT luminescence, HTS | 99,000 compounds, 0.83% hits | active compounds read low | z-score (the deposit names both 25 µM and 10 µM);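 active means Z-score of -3 or lower, scaled per plate to the spread of control and sample wells; inactive means z-score above -3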;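 further: negative z-score means lost luminescence so less FERM oligomerization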
Target sequence (Q14289 whole entry, looked up): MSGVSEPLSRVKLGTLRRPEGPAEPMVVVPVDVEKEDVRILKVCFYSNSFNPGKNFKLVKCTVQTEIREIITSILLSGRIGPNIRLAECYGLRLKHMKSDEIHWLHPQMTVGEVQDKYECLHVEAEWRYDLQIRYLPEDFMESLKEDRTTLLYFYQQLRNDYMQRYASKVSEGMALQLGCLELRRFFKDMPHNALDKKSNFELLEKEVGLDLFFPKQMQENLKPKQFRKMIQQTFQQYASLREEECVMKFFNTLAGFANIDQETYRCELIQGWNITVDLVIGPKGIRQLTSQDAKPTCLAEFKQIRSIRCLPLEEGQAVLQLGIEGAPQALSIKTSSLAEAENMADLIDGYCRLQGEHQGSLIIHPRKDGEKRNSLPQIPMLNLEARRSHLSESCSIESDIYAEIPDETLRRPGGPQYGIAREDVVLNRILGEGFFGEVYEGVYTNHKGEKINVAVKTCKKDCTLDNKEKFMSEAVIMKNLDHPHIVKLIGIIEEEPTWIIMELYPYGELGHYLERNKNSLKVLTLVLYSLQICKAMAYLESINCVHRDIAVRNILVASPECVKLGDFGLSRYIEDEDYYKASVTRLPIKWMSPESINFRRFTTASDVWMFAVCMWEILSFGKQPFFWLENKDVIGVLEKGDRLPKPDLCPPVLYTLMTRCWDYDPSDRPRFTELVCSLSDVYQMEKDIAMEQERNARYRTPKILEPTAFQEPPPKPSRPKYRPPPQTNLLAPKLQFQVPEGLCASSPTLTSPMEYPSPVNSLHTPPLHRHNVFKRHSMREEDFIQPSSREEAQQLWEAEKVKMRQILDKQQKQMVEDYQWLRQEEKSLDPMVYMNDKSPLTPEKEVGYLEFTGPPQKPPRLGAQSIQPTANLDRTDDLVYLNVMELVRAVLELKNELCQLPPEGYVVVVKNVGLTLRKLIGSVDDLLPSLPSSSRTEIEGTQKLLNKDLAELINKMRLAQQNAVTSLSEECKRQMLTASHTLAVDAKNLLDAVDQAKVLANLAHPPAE
H69AR inhibit: proliferation blockers of H69AR lung cancer cells, primary screen, cell-based, human, 86K library; H69AR lung tumor viability, ATP luminescence, 72 h; active compounds read low; viability, % at 10 µM; 85,000 compounds, 6% hits; AID 598, 2007;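 active means viability at or below 40%; inactive means viability above 40%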;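 further: multidrug resistant small cell line overexpressing MRP-1 efflux transporter; 100% = mean luminescence of untreated control wells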
Active calls of the source: *; x = no result given.

SMILES | Jurkat viability | Fibroblast inh | cytoskel mod | HUVEC prolif 384 | Pyk2 oligo antag | H69AR inhibit
O=C(CCC1CCCC1)N1CCN(C2CCCC2)CC1 | -4 | 87 | x | 94 | 0.39 | 88
Cc1noc(C)c1COC(=O)CCCc1c[nH]c2ccccc12 | -2 | 101 | x | 89 | 0.12 | 80
O=C(O)c1ccccc1C(=O)N1CCN(c2cccc(Cl)c2)CC1 | -11 | 98 | 10 | 83 | 1.1 | 93
Cc1cc(C)c(C(=O)c2ccc(C(=O)NC(C)(C)C)cc2)c(C)c1 | x | 96 | -14 | 90 | 0.4 | 99
Cc1ccc2nc(/C(C#N)=C\c3ccc(N4CCCCC4)c([N+](=O)[O-])c3)[nH]c2c1 | x | 98 | -20 | 106 | -2.3 | 18*
CCC(C)NC(=O)c1c(N)n(/N=C/c2cccnc2)c2nc3ccccc3nc12 (centres undefined) | 1 | 89 | -2 | 3.4* | 3.3 | 90
CC(=O)c1ccc(OCC(O)CN2CCN(CCO)CC2)cc1 (centres undefined) | 5 | 119 | -10 | 106 | x | 90
CCN1CCN(c2ncc(C(=O)Nc3cc(Cl)ccc3OC)c3ccccc23)CC1 | 11 | 68 | x | 19* | -0.74 | 12*
Cc1ccc(CSc2nc3ccccc3c(=O)n2CCCC(=O)NCc2ccco2)cc1 | x | 83 | -33 | 58 | -1.1 | 29*
CCCOCCOC(=O)c1[nH]c2c(c1C)C(=O)CC(c1cc(OC)ccc1OC)C2 (centres undefined) | 22 | 63 | x | 45 | x | 19*
Cc1ccc(N2CCN(S(=O)(=O)N3CCCCCC3)CC2)cc1Cl | x | x | 0 | x | -0.87 | x
O=C(CN1CCN(S(=O)(=O)c2cc(Cl)ccc2Cl)CC1)Nc1ccc2c(c1)OCCO2 | -5 | 99 | x | 92 | -1.2 | 35*
N#CCCn1c(SCC(=O)c2c[nH]c3ccccc23)nc2ccccc21 | x | 103 | 10 | 99 | -1.2 | 79
Cn1cccc1C(=O)Nc1nc(-c2ccccn2)cs1 | 18 | 60 | 4 | 57 | -0.34 | 35*
CCn1c(Oc2ccc(Oc3ncc(Cl)cc3Cl)cc2)nc2c1c(=O)n(C)c(=O)n2C | -2 | 105 | x | 95 | x | 92
N#CC(C(=O)NC1CCCCC1)c1nc2ccccc2nc1N1CCCCC1 (centres undefined) | 1 | x | x | x | x | x
O=c1c2c(nc3c(-c4ccc(Cl)cc4)c[nH]n13)CCCC2 | 5 | 60 | 30 | 58 | -0.91 | 20*
Cc1ccccc1CN(c1ccc(C(=O)Nc2ccccc2C(=O)NCc2ccco2)cc1)S(C)(=O)=O | x | 99 | 6 | 93 | -3.6* | 84
COc1cccc(OC)c1NC(=O)CN1CCC(NC(=O)c2cccc(F)c2)CC1 | x | 104 | 70* | 96 | 0.17 | 97
C=C(C)COc1ccc(-c2nc(N)nc(C)c2Oc2ccccc2OC)c(O)c1 | 5 | 89 | -7 | 94 | -2.9 | 77
COC(=O)CN1CCN(C(=O)c2ccc(F)cc2)c2ccccc2C1 | -6 | 98 | -13 | 101 | 0.57 | 97
COc1ccc(C)cc1NC(=O)C(NCC1CCCO1)c1ccccc1 (centres undefined) | x | x | x | x | 0.48 | x
COc1ccccc1C(c1nnnn1Cc1ccccc1)N1CCN(c2nc3ccccc3s2)CC1 (centres undefined) | 3 | 101 | x | 103 | -3.8* | 72
CC(C)CN(C(=O)COC(=O)CCc1c[nH]c2ccccc12)C1CCS(=O)(=O)C1 (centres undefined) | -5 | 110 | 39* | 92 | 1.7 | 94
Cn1c(=O)n(CC(=O)OCc2ccccc2)c(=O)c2c1nc1n2CCCN1C1CCCCC1 | 8 | 102 | -6 | 105 | -0.14 | 78
SMILES | Jurkat viability | Fibroblast inh | cytoskel mod | HUVEC prolif 384 | Pyk2 oligo antag | H69AR inhibit
Cc1cc(N2CCN(C(c3ccccc3)c3ccc(Cl)cc3)CC2)n2ncnc2n1 (centres undefined) | -1 | 89 | x | 62 | x | 77
CCCCc1ccc(-c2ccc(Br)cc2)nc1 | x | 104 | 3 | 106 | -0.06 | 82
O=[N+]([O-])c1cc(S(=O)(=O)C(F)(F)F)ccc1Sc1nc2ccccc2s1 | x | x | 19 | x | -0.98 | x
CCn1c(SCC(=O)Nc2nc(-c3ccccc3)cs2)nnc1-c1ccccc1O | 18 | 103 | -16 | 74 | -3.1* | 104
CCc1ccc(CCC(=O)Nc2sc3c(c2C#N)CCCC3)o1 | 89* | 58 | -6 | 34 | 0.97 | 33*
COc1ccc(C2=NN(C(=O)CSc3cn(C)c4ccccc34)C(c3ccc(OC)cc3)C2)cc1 (centres undefined) | x | 88 | -11 | 96 | x | 67
CCOc1ccc(CNC(=O)CCCOc2cc(=O)n(C)c3ccccc23)cc1 | x | 103 | 11 | 85 | 1.7 | 76
CCc1ccc2oc(-c3cc(N)ccc3Cl)nc2c1 | 1 | 78 | x | 67 | 0.46 | 71
N#CC1=C(N)Oc2cc(Nc3ccccc3)ccc2C1c1ccncc1 (centres undefined) | x | 99 | 20 | 3.1* | -2.5 | 14*
CC1(C)Cc2c(C#N)c(N3CCN(C(=O)c4ccco4)CC3)nc(Cc3ccccc3)c2CO1 | x | 79 | 8 | 21* | -1.8 | 55
Nn1c(SCC(=O)NC(=O)NCc2ccco2)nnc1-c1ccc(OC(F)F)cc1 | x | x | -7 | x | 0.51 | x
CCOC(=O)CSc1nc2cc(C)ccc2cc1C#N | 11 | 83 | -17 | 78 | 1.3 | 34*
Cn1c(=O)n(CC(=O)NC2CCCCC2)c(=O)c2ccccc21 | -2 | x | x | x | 0.87 | x
O=C(Nc1nc(-c2ccccn2)cs1)c1ccc(Cl)s1 | 48* | 28* | x | 28* | x | 2.9*
CCCn1c(C)nc2c(c1=O)c1nc3ccccc3nc1n2CCc1ccccc1 | 6 | 103 | -24 | 109 | x | 80
COc1ccc(C(C)=O)cc1CSc1nnc(-c2ccc(Cl)cc2)n1-c1ccccc1 | x | x | 11 | x | -2 | x
c1ccc(-c2ccc(-c3cnc4n3CCCCC4)cc2)cc1 | x | 97 | 2 | 48 | -0.1 | 95
O=[N+]([O-])c1ccc(Nc2nc(N/N=C\c3ccc4c(c3)OCO4)nc(N3CCCCC3)n2)cc1 | x | x | -27 | x | -1.8 | x
COc1ccc(O)c(-c2cc(C(F)(F)C(F)F)nc(-c3ccccc3)n2)c1 | x | 94 | x | 80 | -0.51 | 34*
c1ccc(-c2cccc(-c3ccccn3)n2)nc1 | 87* | 29* | -20 | 10* | 0.46 | 8.8*
Cc1ccc(-c2nn(CC(=O)Nc3ccc4c(c3)nc3n4CCOC3)c(=O)c3ccccc23)cc1 | 2 | 96 | -2 | 50 | 0.81 | 89
COC(=O)C(NC(C)=O)(Nc1nc2c(C)cc(C)cc2s1)C(F)(F)F (centres undefined) | x | 88 | -10 | 71 | -1.2 | 26*
O=C(CSCc1ccccc1)Nc1ccc(Cl)cn1 | x | 98 | -13 | 85 | 0.42 | 91

Source: PubChem (several laboratories)
